Experimental data: ChEMBL document CHEMBL3352166, “Structure-guided design and development of novel benzimidazole class of compounds targeting DNA gyraseB enzyme of Staphylococcus aureus” (Bioorg Med Chem, 2014)
≈ marks a conversion by molar mass, not a printed value.

Key:
[1] = molecular target: DNA gyrase subunit B (Staphylococcus aureus, UniProt P0A0K8); experiment: Inhibition of Staphylococcus aureus DNA gyrase B ATPase activity
[2] = molecular target: DNA gyrase (Staphylococcus aureus, UniProt P0A0K8+P20831); experiment: Inhibition of Staphylococcus aureus DNA gyrase-mediated supercoiling of relaxed DNA using pBR 322 as substrate by agarose gel electrophoresis analysis; assay type: protein-complex assay
Chain of DNA gyrase (P0A0K8 whole entry): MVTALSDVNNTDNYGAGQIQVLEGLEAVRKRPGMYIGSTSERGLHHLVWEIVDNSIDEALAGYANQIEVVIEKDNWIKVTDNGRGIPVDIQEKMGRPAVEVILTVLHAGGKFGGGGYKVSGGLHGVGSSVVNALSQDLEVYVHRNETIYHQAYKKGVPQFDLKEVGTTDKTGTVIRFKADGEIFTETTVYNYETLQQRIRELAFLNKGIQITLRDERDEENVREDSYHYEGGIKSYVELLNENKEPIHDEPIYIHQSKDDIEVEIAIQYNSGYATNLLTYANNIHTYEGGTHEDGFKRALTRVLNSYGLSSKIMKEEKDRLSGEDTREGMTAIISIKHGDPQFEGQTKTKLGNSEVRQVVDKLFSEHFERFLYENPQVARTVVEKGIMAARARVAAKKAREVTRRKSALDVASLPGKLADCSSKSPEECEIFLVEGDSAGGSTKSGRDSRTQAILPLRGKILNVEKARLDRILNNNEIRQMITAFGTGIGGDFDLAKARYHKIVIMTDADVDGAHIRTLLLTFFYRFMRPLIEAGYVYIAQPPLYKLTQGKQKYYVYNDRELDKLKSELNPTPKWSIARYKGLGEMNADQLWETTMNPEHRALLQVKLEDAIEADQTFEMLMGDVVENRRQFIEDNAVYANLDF
Chain of DNA gyrase (P20831 whole entry): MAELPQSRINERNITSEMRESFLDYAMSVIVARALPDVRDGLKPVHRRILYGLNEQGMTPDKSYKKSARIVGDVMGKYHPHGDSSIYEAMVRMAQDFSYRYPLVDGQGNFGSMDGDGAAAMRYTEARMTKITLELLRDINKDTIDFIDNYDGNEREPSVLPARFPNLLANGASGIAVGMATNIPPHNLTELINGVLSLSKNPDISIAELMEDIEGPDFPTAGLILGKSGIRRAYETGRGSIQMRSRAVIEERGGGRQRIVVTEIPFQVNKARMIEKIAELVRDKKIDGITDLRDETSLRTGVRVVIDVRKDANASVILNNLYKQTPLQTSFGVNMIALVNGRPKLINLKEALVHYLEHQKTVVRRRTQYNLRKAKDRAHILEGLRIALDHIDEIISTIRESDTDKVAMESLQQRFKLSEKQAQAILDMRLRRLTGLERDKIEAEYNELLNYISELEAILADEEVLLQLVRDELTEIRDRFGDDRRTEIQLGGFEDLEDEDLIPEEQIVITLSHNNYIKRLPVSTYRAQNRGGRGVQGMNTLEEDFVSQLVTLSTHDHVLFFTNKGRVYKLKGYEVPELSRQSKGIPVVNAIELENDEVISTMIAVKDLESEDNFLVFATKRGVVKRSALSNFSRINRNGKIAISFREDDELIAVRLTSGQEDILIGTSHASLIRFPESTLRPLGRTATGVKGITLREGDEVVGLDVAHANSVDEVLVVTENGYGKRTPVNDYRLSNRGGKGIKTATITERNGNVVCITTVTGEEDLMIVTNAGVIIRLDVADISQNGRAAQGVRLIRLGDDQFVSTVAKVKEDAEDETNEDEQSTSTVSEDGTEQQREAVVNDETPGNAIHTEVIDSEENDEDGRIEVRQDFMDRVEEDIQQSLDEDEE

[3] = system: Staphylococcus aureus; experiment: Antimicrobial activity against Staphylococcus aureus MTCC 3160 after 16 to 24 hrs by agar dilution method; assay type: functional
Summary of the method: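 MIC by agar dilution per CLSI on Mueller-Hinton agar. Overnight colonies were suspended to about 10^6 cfu/mL, and 1 mL was added to 19 mL medium. Compounds were made up in 0.9% saline and tested over about 10 doubling dilutions, 100 µM to 0.1 µM. Plates ran 16-20 h at 35 °C in ambient air. MIC was the lowest concentration preventing visible growth.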

[4] = system: Staphylococcus aureus; experiment: Antimicrobial activity against methicillin-resistant Staphylococcus aureus MTCC 96 after 16 to 24 hrs by agar dilution method; assay type: functional
Summary of the method: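 Agar dilution per CLSI guidelines on Mueller-Hinton agar. Overnight colonies suspended to about 10^6 cfu/mL, and 1 mL added to 19 mL medium. Stocks in 0.9% saline, tested over about 10 doubling dilutions from 100 µM to 0.1 µM. Plates incubated at 35 °C in ambient air for 16-20 h. MIC taken as the lowest concentration preventing visible growth.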

[5] = Cytotoxicity against human HEK293 cells assessed as reduction in cell viability at 100 uM after 72 hrs by MTT assay; assay type: cell-based; details: read-out: INH
Summary of the method: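 HEK-293 cells were seeded at 5000 per well and left 24 h, then washed. They were exposed to 100 µM in RPMI + 5% FBS + 1% penicillin/streptomycin, with final DMSO ≤0.5%, for 72 h at 37 °C in 5% CO2. DMSO-treated cultures served as controls. Viability was read by MTT at 570 nm, in triplicate, as percentage inhibition.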

[6] = system: Staphylococcus aureus; experiment: Inhibition of biofilm formation in methicillin-resistant Staphylococcus aureus MTCC 96 after 24 hr incubation by tissue culture plate method; details: MTCC 96, 24 h

Chain of DNA gyrase subunit B (P0A0K8 whole entry): as the sequence (P0A0K8 whole entry) above

Row | Compound | IC50 [1] [µM] | IC50 [2] [µM] | MIC [3] [µM] | MIC [4] [µM] | cytotoxicity at 72 h, 100 µM [5] [%] | IC50 [6] [µM]
1 | O=C(O)CSCC(=O)Nc1ccc(-c2nc3ccccc3[nH]2)cc1 | 22.8 | 12.5 | 73.3 (≈ 25 µg/mL) | 37.6 (≈ 12.8 µg/mL) | 13.1 | 82.1
2 | COC(=O)CCCC(=O)Nc1ccc(-c2nc3ccccc3[nH]2)cc1 | 36.3 | 25 | 148 (≈ 50 µg/mL) | 148 (≈ 50 µg/mL) | 9.7 | > 100
3 | O=C(O)CSCC(=O)Nc1ccc(-c2nc3cc(F)ccc3[nH]2)cc1 | 6.93 | 4.8 | 34.8 (≈ 12.5 µg/mL) | 17.3 (≈ 6.22 µg/mL) | 20.6 | 59.1
4 | O=C(O)CCCC(=O)Nc1ccc(-c2nc3cc(Cl)ccc3[nH]2)cc1 | 9.85 | 9.13 | 34.9 (≈ 12.5 µg/mL) | 69.8 (≈ 25 µg/mL) | 45.5 | > 100
5 | COc1ccc2[nH]c(-c3ccc(NC(=O)CCCCC(=O)O)cc3)nc2c1 | 22.9 | 12.5 | 68 (≈ 25 µg/mL) | 34.1 (≈ 12.5 µg/mL) | 29.4 | 71.1
6 | COC(=O)CCCC(=O)Nc1ccc(-c2nc3cccnc3[nH]2)cc1 | 5.23 | 6.8 | 36.9 (≈ 12.5 µg/mL) | 36.9 (≈ 12.5 µg/mL) | 57.5 | 79.3
7 | Cc1sc2nc(SCC(=O)Nc3cccc(C(=O)O)c3)nc(O)c2c1C | 17.3 | 8.22 | – | – | – | –
8 | O=C(O)CCCCC(=O)Nc1ccc(-c2nc3cccnc3[nH]2)cc1 | 2.9 | 2.1 | 4.61 (≈ 1.56 µg/mL) | 9.23 (≈ 3.12 µg/mL) | 22.7 | 15.7
9 | O=C(O)COCC(=O)Nc1ccc(-c2nc3cccnc3[nH]2)cc1 | 6.93 | 4.7 | 19.1 (≈ 6.25 µg/mL) | 38.3 (≈ 12.5 µg/mL) | 38.7 | 82.5
10 | O=c1nc(/C=C/c2ccc(/C=C/c3cc(C(F)(F)F)[nH]c(=O)n3)cc2)cc(C(F)(F)F)[nH]1 | 42.2 | 24.9 | – | – | – | –
11 | CC(Cc1c[nH]c2ccccc12)NC(=O)CSS(=O)(=O)O (stereo not drawn) | 89.9 | > 50 | – | – | – | –
12 | COC(=O)CCCC(=O)Nc1ccc(-c2nc3cc(OC)ccc3[nH]2)cc1 | 21.3 | 12.5 | 68 (≈ 25 µg/mL) | 34 (≈ 12.5 µg/mL) | 50.5 | 63.9
13 | O=C(O)CCCC(=O)Nc1ccc(-c2nc3ccccc3[nH]2)cc1 | 12.6 | 2.9 | – | – | – | –
14 | O=C(O)CCCCC(=O)Nc1ccc(-c2nc3cc(Cl)ccc3[nH]2)cc1 | 13.1 | 8.91 | 33.6 (≈ 12.5 µg/mL) | 33.6 (≈ 12.5 µg/mL) | 39.7 | 39.2
15 | O=C(O)CC(=O)Nc1ccc(-c2nc3cc([N+](=O)[O-])ccc3[nH]2)cc1 | 4.93 | 2.23 | 9.18 (≈ 3.12 µg/mL) | 18.3 (≈ 6.24 µg/mL) | 26.9 | 18.4
16 | O=C(O)CCCCC(=O)Nc1ccc(-c2nc3cc(F)ccc3[nH]2)cc1 | 15.3 | 7.1 | 35.2 (≈ 12.5 µg/mL) | 59.3 (≈ 21.1 µg/mL) | 29 | > 100
17 | O=C(O)CCC(=O)Nc1ccc(NC(=O)c2ccco2)cc1 | 12.9 | 3.13 | – | – | – | –
18 | COc1ccc2[nH]c(-c3ccc(NC(=O)CCCC(=O)O)cc3)nc2c1 | 8.93 | 5.32 | 35.4 (≈ 12.5 µg/mL) | 35.4 (≈ 12.5 µg/mL) | 22.4 | 52.2
19 | O=C(O)CCCCC(=O)Nc1ccc(-c2nc3ccccc3[nH]2)cc1 | 5.7 | 6.12 | 37 (≈ 12.5 µg/mL) | 37 (≈ 12.5 µg/mL) | 32.1 | 81.5
20 | COC(=O)CCCC(=O)Nc1ccc(-c2nc3cc(Cl)ccc3[nH]2)cc1 | 35.6 | 22.2 | 67.2 (≈ 25 µg/mL) | 134 (≈ 50 µg/mL) | 27.9 | > 100
21 | CNc1cc(CCNC(=O)c2ccc3oc(O)nc3c2)nc(-c2ccncc2)n1 | 92.1 | > 50 | – | – | – | –
22 | CO[C@@H]1[C@@H](OC(N)=O)[C@@H](O)[C@H](Oc2ccc3c(O)c(NC(=O)c4ccc(O)c(CC=C(C)C)c4)c(=O)oc3c2C)OC1(C)C [NOVOBIOCIN] | – | – | 0.25 (≈ 0.153 µg/mL) | – | – | –
